SENP8 block-1 – blocks the human protease SENP8; inhibition, % at 10 µM; 330,000 tested, 1.2% active; purified SENP8, Z-RLRGG-aminoluciferin cleavage, luminescence; Q96LD8; in the data active = inhibition above about 50%
SENP6 inh – SENP6 protease inhibition; 330,000 tested, 1.8% active; Q9GZR1; inhibition, % at 10 µM; Recombinant SENP6 catalytic domain, aminoluciferin luminescence;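 active = inhibition above about 50% at the single tested dose, limit read from the data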;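 note: plate controls were DMSO wells with enzyme for no effect and DMSO wells lacking enzyme for full effect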
SENP7 inh – blocks the human protease SENP7 | recombinant SENP7, Z-RLRGG-aminoluciferin luminescence, 40 min | inhibition, % at 5 µM | 330,000 tested, 1.5% active | AID 434973 | Q9BQF6;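 active = inhibition above about 50% at the single test dose, limit read from the data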;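 note: plate controls were DMSO with enzyme for no effect and no enzyme buffer wells for full effect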
Target sequence (Q9BQF6 706-1050 limits assumed): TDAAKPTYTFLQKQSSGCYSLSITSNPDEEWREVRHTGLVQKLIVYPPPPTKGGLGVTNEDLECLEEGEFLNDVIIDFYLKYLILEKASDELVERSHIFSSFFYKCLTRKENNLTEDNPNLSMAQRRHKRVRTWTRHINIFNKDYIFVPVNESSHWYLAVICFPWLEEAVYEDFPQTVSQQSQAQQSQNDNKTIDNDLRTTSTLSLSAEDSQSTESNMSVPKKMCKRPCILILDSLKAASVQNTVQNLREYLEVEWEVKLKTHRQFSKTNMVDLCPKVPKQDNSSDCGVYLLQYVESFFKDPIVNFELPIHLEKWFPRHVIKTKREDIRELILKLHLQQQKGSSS
Apaf-1 inh – inhibitors of human Apaf-1 apoptosome | O14727 | reconstituted apoptosome caspase-3 activity, DEVD-Rh110 fluorescence | inhibition, % at 20 µM | 330,000 tested, 0.71% active; active = inhibition of at least 40% at 20 µM;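 note: plate controls were DMSO wells for no effect and DEVD-CHO caspase inhibitor wells for full effect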
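System – cell-free apoptosome with Apaf-1, procaspase-3 and caspase-9 · Buffer or medium – pH 7.5 Hepes buffer with CHAPS, BSA, DTT · Also added – cytochrome c with DEVD-Rh110 · Times – 30 min compound preincubation, 50 min activation, room temperature · Technique – Rh110 fluorescence intensity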
SENP8 block-2 – inhibitors of human SENP8 protease. recombinant SENP8, Nedd8 substrate fluorescence. AID 602440. 360,000 tested, 0.64% active. inhibition, % at 20 µM; in the data active = inhibition mostly above about 40%, no sharp cut-off; inactive = mostly below about 27%
UBC13 inh – blocks human UBC13 polyubiquitin chain formation | TR-FRET | inhibition, % at 20 µM | 330,000 tested, 0.47% active | AID 485273; in the data active = inhibition above about 45%, passing the limit was not always enough; inconclusive = no clear call, values can overlap the other calls
Target sequence (P61088 whole entry, looked up): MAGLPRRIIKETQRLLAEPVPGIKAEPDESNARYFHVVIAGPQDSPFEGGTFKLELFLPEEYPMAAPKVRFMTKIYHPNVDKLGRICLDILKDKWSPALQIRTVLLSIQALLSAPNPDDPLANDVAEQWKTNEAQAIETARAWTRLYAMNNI
Casp3 UBC13 ctr – inhibits human caspase-3 in UBC13 counter-screen; shares compounds with UBC13 inh; Recombinant caspase-3, Caspase-Glo 3/7 luminescence, 60 min; inhibition, % at 20 µM; 1,400 tested, 4% active; AID 488856;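 active = mean inhibition across replicates above about 26%, limit read from the data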;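 note: plate controls were DMSO with caspase-3 for no effect and DMSO wells lacking enzyme for full effect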
UBC13 conf – human UBC13 polyubiquitin inhibition, confirmed | shares compounds with UBC13 inh | UBC13 polyubiquitination, TR-FRET, biochemical | inhibition, % at 10 µM | 1,400 tested, 68% active; in the data active = inhibition above about 45%; inconclusive = no clear call, values can overlap the other calls
* hit, by the source's call. Most compounds without a hit are left out; they make up all but 3% or so of the library.

How did O=C(C(=O)N1CCN(c2ccccc2)CC1)c1ccccc1 do in these assays?
SENP8 block-2: 8

How did CC[C@@H](C)[C@H](CN[C@H](CNC)C(C)C)NC[C@@H](C)c1ccc(CC(C)C)cc1 do in these assays?
SENP8 block-1: 2; SENP6 inh: -11; SENP7 inh: 8; Apaf-1 inh: 9; SENP8 block-2: 19; UBC13 inh: 89*; Casp3 UBC13 ctr: -2; UBC13 conf: 72*

How did CC1=C(C(=O)N(C(C)C)C(C)C)CC(CC(=O)NCc2cccc3ccccc23)C(=O)N1CCC1=CCCCC1 (centres undefined) do in these assays?
SENP8 block-2: 8

How did COC(=O)[C@]12CCCCC=C1N(CCC1=CCCCC1)C(=O)[C@H](CC(=O)NCc1cccc3ccccc13)C2 do in these assays?
SENP8 block-2: 6

How did CCN1CCN(CCNC(=O)c2ccc3nc(-c4cccc(C)c4)c(-c4cccc(C)c4)nc3c2)CC1 do in these assays?
SENP8 block-1: -6; SENP6 inh: -22; SENP7 inh: 11; Apaf-1 inh: 47*; SENP8 block-2: -287; UBC13 inh: 54*; Casp3 UBC13 ctr: -2; UBC13 conf: 84*

What do the screens show for `Cc1ccc2c(c1)c1nc3ccccc3nc1n2C`?
SENP8 block-1: -8; SENP6 inh: 6; SENP7 inh: 5; Apaf-1 inh: -14; SENP8 block-2: -259; UBC13 inh: 53*; Casp3 UBC13 ctr: 8; UBC13 conf: 16

How did CCc1nc2ccc(C(=O)N(C)Cc3ccccc3)cn2c1N(CC)CCN(C)C do in these assays?
SENP8 block-2: -24

What do the screens show for `CCN1C(N(C)CCc2c[nH]c3ccccc23)=N[C@@H](c2cccc(C(F)(F)F)c2)C(C(=O)OC)=C1C`?
SENP8 block-1: -1; SENP6 inh: 0; SENP7 inh: 7; Apaf-1 inh: 55*; SENP8 block-2: 4; UBC13 inh: 60*; Casp3 UBC13 ctr: -1; UBC13 conf: 49*

Results for Cc1ccc(-c2csc(N3CCN(c4cc5c(cc4Cl)nc(C)n5CCN4CCCCC4)CC3)n2)cc1 ?
SENP8 block-1: -8; SENP6 inh: -15; SENP7 inh: -5; Apaf-1 inh: 22; SENP8 block-2: -50; UBC13 inh: 46*; Casp3 UBC13 ctr: 0; UBC13 conf: 38

What do the screens show for `COc1cc(/C=N/NC(=O)CSCc2ccc([N+](=O)[O-])cc2)cc(OC)c1OC`?
SENP8 block-1: -1; SENP6 inh: -13; SENP7 inh: 2; Apaf-1 inh: -1; SENP8 block-2: 2; UBC13 inh: 86*; Casp3 UBC13 ctr: 0; UBC13 conf: 103*

Results for OC(c1cc(F)cc(Cl)c1)c1ncc(-c2ccc(Cl)cc2)[nH]1 (centres undefined) ?
SENP8 block-2: 6

Results for C[C@@H]1CCCCCCCCC(=O)OCCN[C@H](C)CCCCCCCCC(=O)OCCN[C@H](C)CCCCCCCCC(=O)OCCN1 ?
SENP8 block-1: 0; SENP6 inh: 4; SENP7 inh: 1; Apaf-1 inh: 68*; SENP8 block-2: 24; UBC13 inh: 63*; Casp3 UBC13 ctr: -3; UBC13 conf: 51*

What do the screens show for `Cc1ccc(C(=O)C2C(=O)C3CCC2C3)cc1` (centres undefined)?
SENP8 block-2: 13

Results for CN(C)CCCNc1cc(C(C)(C)C)nc2c(-c3ccccc3)cnn12 ?
SENP8 block-1: -4; SENP6 inh: -17; SENP7 inh: 0; Apaf-1 inh: 15; SENP8 block-2: -432; UBC13 inh: 66*; Casp3 UBC13 ctr: 1; UBC13 conf: 34

Results for O=C(NN1C(=O)/C(=C/C=C/c2ccco2)SC1=S)c1ccccc1O ?
SENP8 block-1: -3; SENP6 inh: 6; SENP7 inh: -10; Apaf-1 inh: 25; SENP8 block-2: -124; UBC13 inh: 45*; Casp3 UBC13 ctr: 4; UBC13 conf: -6

What do the screens show for `CCN1CCN(CCCNC(=O)c2ccc(/C=C3/Sc4ccccc4N(Cc4ccccc4F)C3=O)cc2)CC1`?
SENP8 block-1: -8; SENP6 inh: -29; SENP7 inh: 0; Apaf-1 inh: 33; SENP8 block-2: -403; UBC13 inh: 46*; Casp3 UBC13 ctr: 0; UBC13 conf: 54*

Results for CC1(C(=O)Nc2ccc3c(c2)OCCO3)CCC(=O)N1C1CC1 (centres undefined) ?
SENP8 block-2: 8

How did Cn1cc(/C=N/Nc2ccccc2)c2ccccc21 do in these assays?
SENP8 block-1: -8; SENP6 inh: -11; SENP7 inh: -1; Apaf-1 inh: 4; SENP8 block-2: -353; UBC13 inh: 4

Results for CCOc1ccc(NC(=O)NNC(=O)c2ccc3ccccc3c2O)cc1 ?
SENP8 block-1: -2; SENP6 inh: -12; SENP7 inh: 8; Apaf-1 inh: 13; SENP8 block-2: -406; UBC13 inh: 49*; Casp3 UBC13 ctr: -2; UBC13 conf: 16

What do the screens show for `O=C(c1ccc(S(=O)(=O)N2CCCC2)cc1)N1CCC(CN2C(=O)c3cccc4cccc(c34)C2=O)CC1`?
SENP8 block-1: -1; SENP6 inh: 37; SENP7 inh: 4; Apaf-1 inh: 9; SENP8 block-2: -31; UBC13 inh: 91*; Casp3 UBC13 ctr: 0; UBC13 conf: 95*

Results for O=S(=O)(Nc1nc2ccccc2[nH]1)c1ccc(Cl)cc1 ?
SENP8 block-1: 2; SENP6 inh: 5; SENP7 inh: 1; Apaf-1 inh: 4; SENP8 block-2: 3; UBC13 inh: 52*; Casp3 UBC13 ctr: -2; UBC13 conf: 49*

What do the screens show for `CC1=C(C(=O)N2CCCCCC2)CC(CC(=O)NCCCCc2ccccc2)C(=O)N1Cc1ccccc1` (centres undefined)?
SENP8 block-2: 19

What do the screens show for `COc1cc2nc(N(CCCN(C)C)C(=O)c3ccc(S(=O)(=O)N4CCc5ccccc5C4)cc3)sc2cc1OC`?
SENP8 block-1: 3; SENP6 inh: -4; SENP7 inh: -5; Apaf-1 inh: 30; SENP8 block-2: 15; UBC13 inh: 71*; Casp3 UBC13 ctr: -1; UBC13 conf: 105*

What do the screens show for `COc1ccc(C(C)(NC(C)=O)c2nc(-c3cccc(NC(C)=O)c3)cs2)cc1` (centres undefined)?
SENP8 block-2: 16

What do the screens show for `CNc1cc(C(=O)Nc2cccc(OCc3ccccc3)c2)ncn1`?
SENP8 block-2: 12

Source: PubChem BioAssay (Sanford-Burnham Center for Chemical Genomics)
